Measured values pooled from the literature.
Protocols differ between the studies behind these lines.
ALK: ALK tyrosine kinase receptor (ALK, Homo sapiens, UniProt Q9UM73)
ALK L1196M: ALK tyrosine kinase receptor (ALK, Homo sapiens, UniProt Q9UM73, L1196M)
ALK C1156Y: ALK tyrosine kinase receptor (ALK, Homo sapiens, UniProt Q9UM73, C1156Y)

SMILES	target	assay	conditions	endpoint	value
CCCOc1ccc(OC)c(F)c1C(=O)c1ccc(C(=O)N[C@@H]2CNC[C@H]2NC(=O)c2ccc3[nH]ncc3c2)cc1	ALK	enzyme activity, inhibitor	10 µM	remaining activity	47%
O=C(O)c1cc(-c2ccc(C3CCNCC3)cc2)c2ccc(-c3ccc(C(F)(F)F)cc3)cc2c1	ALK	cell-free assay, competition with immobilised ligand	1 µM	remaining binding	100%
Cc1ccc(Nc2nccc(N(C)c3ccc4c(C)n(C)nc4c3)n2)cc1S(N)(=O)=O	ALK	enzyme activity, inhibitor	10 µM	inhibition	79%
Cc1ccc(NC(=O)c2ccc(C)c(C(F)(F)F)c2)cc1C#Cc1nn(C2CCC(O)CC2)c2ncnc(N)c12 (centres unmarked)	ALK	cell-free assay	10 µM	remaining signal	92%
COc1cc2ncnc(Nc3ccc(Oc4ccccc4)cc3C)c2cc1OC	ALK	enzyme activity, inhibitor	1 µM	inhibition	-2%
Cc1[nH]c(/C=C2\C(=O)Nc3ccc(F)cc32)c(C)c1C(=O)N[C@H]1CCN(C(=O)N(C)C)C1	ALK	enzyme activity, inhibitor	1 µM	remaining activity	73%
N#CCCc1ccc2c(c1)-c1[nH]c3ccc([N+](=O)[O-])cc3c1CC(=O)N2	ALK	cell-free assay	0.5 µM	remaining signal	78.8%
O=C(Nc1cnn(-c2csc(C(=O)NC3COC3)c2)c1)Nc1c(F)cccc1Cl	ALK	enzyme activity, inhibitor	5 µM	remaining activity	89.2%
N#CC1(c2ccccn2)CCN(Cc2cc(C(=O)N3CCCC3)c(=O)n3ccccc23)CC1	ALK	cell-free assay, competition with immobilised ligand	1 µM	remaining binding	100%
c1cnn2ncc(-c3ccnc(N4CCC45COC5)n3)c2c1	ALK L1196M	binding	1 µM	remaining binding	40%
CC/C(=N\NC(=O)NCc1cccc(O)c1)c1ccc(O)c(C)c1O	ALK tyrosine kinase receptor (ALK, Homo sapiens, UniProt Q9UM73, R1275Q)	enzyme activity, inhibitor	0.1 µM	inhibition	4.8%
CN([C@@H]1CCc2c(CC(=O)O)c3ccccc3n2C1)S(=O)(=O)c1ccc(F)cc1	ALK	cell-free assay, competition with immobilised ligand	1 µM	remaining binding	78%
CCN(CC)CCNC(=O)c1c(C)[nH]c(/C=C2\C(=O)Nc3ccc(F)cc32)c1C	ALK	enzyme activity, inhibitor	1 µM	remaining activity	27%
Cc1ccc(C(=O)Nc2ccc(CN3CCN(C)CC3)c(C(F)(F)F)c2)cc1C#Cc1cnc2cccnn12	ALK L1196M	cell-free assay	23.5 nM	remaining signal	99%
CNC(=O)c1cc2c(Oc3ccc(NC(=O)C4(C(=O)Nc5ccc(F)cc5)CC4)cc3)ccnc2cc1OC	ALK	enzyme activity, inhibitor, radiometric	1 µM	inhibition	81%
CCN(CC)CCNC(=O)c1c(C)[nH]c(/C=C2\C(=O)Nc3ccc(F)cc32)c1C	ALK	cell-free assay	0.5 µM	remaining signal	16.6%
CNC(=O)c1cc(Oc2ccc(NC(=O)Nc3ccc(Cl)c(C(F)(F)F)c3)cc2)ccn1	ALK	enzyme activity, inhibitor	10 µM	inhibition	45%
COc1ccc2cc(OCC3(C(=O)O)CN(C(=O)c4ccc(F)cc4)C3)ccc2c1	ALK L1196M	cell-free assay, competition with immobilised ligand	1 µM	remaining binding	100%

SMILES	target	assay	conditions	endpoint	value
C=CC(=O)Nc1cc(Nc2nccc(Nc3cc(Cl)c(F)cc3C(C)(C)O)n2)c(OC)cc1N1CC[C@@H](N(C)C)C1	ALK	enzyme activity, inhibitor	1 µM	inhibition	86%
Cc1sc(C(=O)NC2COC2)cc1-n1cc(NC(=O)Nc2c(F)cccc2Cl)cn1	ALK	enzyme activity, inhibitor	10 µM	remaining activity	100%
CN(C(=O)c1ccccc1)c1cc(N(C)c2ccc3c(c2)CCc2ccc(C(=O)NCCN4CCOCC4)cc2C3=O)ccc1F	ALK L1196M	cell-free assay, competition with immobilised ligand	1 µM	remaining binding	100%
COc1ccnn2ncc(-c3ccnc(N(C)C)n3)c12	ALK C1156Y	binding	1 µM	remaining binding	100%
CCCS(=O)(=O)Nc1ccc(F)c(C(=O)c2c[nH]c3ncc(-c4ccc(Cl)cc4)cc23)c1F	ALK	enzyme activity, inhibitor	1 µM	inhibition	< 10%
CNCc1ccc(-c2cc(-c3nc(-c4ccc(S(=O)(=O)C(C)C)cc4)cnc3N)on2)cc1	ALK	enzyme activity, inhibitor	0.4 µM	inhibition	2%
Cc1ccc(NC(=O)c2ccc(CN3CCN(C)CC3)cc2)cc1Nc1nc(-c2cccnc2)cs1	ALK	cell-free assay	0.5 µM	remaining signal	103%
C[C@H]1CCN(c2nccc(-c3cnn4ncccc34)n2)C1	ALK L1196M	binding	1 µM	remaining binding	100%
O=C(NCc1ncc(C(F)(F)F)cc1Cl)c1ccc2c(c1)C1(CCS(=O)(=O)CC1)[C@H](C1CC1)N2S(=O)(=O)c1ccc(F)cc1	ALK	cell-free assay, competition with immobilised ligand	1 µM	remaining binding	98%
N[C@@H]1CCN(c2nccc(-c3cnn4ncccc34)n2)C1	ALK C1156Y	binding	1 µM	remaining binding	65%
Nc1ncnc2occ(-c3ccc(NC(=O)Nc4cc(C(F)(F)F)ccc4F)cc3)c12	ALK	cell-free assay	20 µM	remaining signal	0.3%
Cc1cnc(NC2CCOCC2)nc1-n1cnc(C(=O)NC(CN)c2cc(F)cc(Cl)c2)c1 (centres unmarked)	ALK	enzyme activity, inhibitor, radiometric	1 µM	remaining activity	122%
O=C(CSc1nc2nccnc2c(=O)n1CCc1ccccc1)Nc1nccs1	ALK	enzyme activity, inhibitor	10 µM	inhibition	11%
CCCCN(CCCC)C(=O)CN1C[C@H](c2cc(OC)c3c(c2)OCO3)[C@@H](C(=O)O)[C@@H]1CC(C)(C)CCC	ALK L1196M	cell-free assay, competition with immobilised ligand	1 µM	remaining binding	100%
CN(C)c1ncc(F)c(-c2cnn3ncccc23)n1	ALK L1196M	binding	1 µM	remaining binding	59%
CN(C)c1ncnc(-c2ccc3nc(Nc4cc(CN5CCN(C(=O)CC(F)(F)F)CC5)ccn4)[nH]c3c2)c1Cl	ALK L1196M	cell-free assay, competition with immobilised ligand	1 µM	remaining binding	79%
CN(CCCC(F)(F)F)c1nccc(-c2cnn3ncccc23)n1	ALK L1196M	binding	1 µM	remaining binding	100%
